# Source: PubChem BioAssay (several laboratories)
# NPY Y1 blocker – blocks the human neuropeptide Y Y1 receptor | P25929 | HEK293-CNG Y1 cells, membrane potential fluorescence; NPY at EC95, then isoproterenol | inhibition, % at 3.6 µM | actives 1% (n = 200,000) | AID 1040;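 active = inhibition above the campaign mean inhibition of all tested compounds plus 3 SD, cut at about 20% in these data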;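 note: 0% = DMSO wells given NPY plus isoproterenol and 100% = isoproterenol alone without NPY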
# Target sequence (P25929 whole entry, looked up): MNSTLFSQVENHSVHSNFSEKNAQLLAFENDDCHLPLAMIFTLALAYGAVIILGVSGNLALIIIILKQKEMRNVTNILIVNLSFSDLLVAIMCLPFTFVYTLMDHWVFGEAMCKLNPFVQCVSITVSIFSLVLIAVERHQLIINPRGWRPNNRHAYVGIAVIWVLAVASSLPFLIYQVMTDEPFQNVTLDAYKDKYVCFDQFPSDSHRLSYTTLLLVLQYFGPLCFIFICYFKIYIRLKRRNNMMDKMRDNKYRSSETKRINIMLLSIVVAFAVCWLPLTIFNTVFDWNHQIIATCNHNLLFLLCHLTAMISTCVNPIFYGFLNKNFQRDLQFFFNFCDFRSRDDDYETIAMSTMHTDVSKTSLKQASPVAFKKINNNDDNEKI
#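 Assay system: HEK293 cells with Y1 receptor plus CNG channel | Probe or stimulus: NPY (25 nM), isoproterenol (1 µM), Ro 20-1724 (25 µM) | Timing: Compound incubation 1 h at room temperature, readout 45 min post-stimulation | Measured by: Membrane-potential fluorescent dye readout | Benchmarks: High control isoproterenol alone, low control NPY with isoproterenol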
# NPY-Y2 antag – NPY-Y2 (human) receptor antagonism; actives 0.99% (n = 140,000); inhibition, % at 2.7 µM; NPY-Y2 expressing cells, antagonist mode; AID 793; in the data active = inhibition above about 17%;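 note: 0% = vehicle with agonist challenge and 100% = reference antagonist with challenge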
# WT yeast gro inh – growth inhibition of WT yeast, mitochondrial fusion screen. mitochondrial fusion phenotypic screen, WT strain. inhibition, % at 10 µM. actives 2.1% (n = 190,000). AID 1362; in the data active = inhibition above about 58%; tested in S. cerevisiae
# RAM inhibit – blocks the yeast RAM network | S. cerevisiae dse1pr::URA3 reporter, 5-FOA growth OD615, 2 d; analog-sensitive cbk1-as2 kinase mutant strain | actives 1.8% (n = 190,000) | inhibition, % at 50 µM;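 active = inhibition above a set limit, 3 SD over mean compound inhibition, cut at about 8.4% in these data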;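 note: 0% = DMSO-only wells with no growth and 100% = 10 µM 1-NA-PP1 full growth; inhibition rescues growth on 5-FOA so higher OD means more RAM inhibition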
# NPY2 pot ag – human NPY-Y2 potentiation or agonism, primary screen | P49146 | cells expressing NPY-Y2, potentiator/agonist read-out | activation, % at 3.6 µM | actives 0.45% (n = 220,000) | AID 1359; in the data active = activation above about 27%;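 note: cells stimulated with NPY near EC25 plus isoproterenol at EC100; 0% = vehicle plus submaximal agonist and 100% = vehicle plus saturating agonist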
# NPY-Y1 PAM-ag – potentiates or activates human NPY-Y1 receptor | NPY-Y1 expressing cells, potentiator/agonist activation | actives 0.37% (n = 220,000) | activation, % at 3.6 µM | P25929; in the data active = activation above about 33%, passing the limit was not always enough;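 note: cells stimulated with NPY at EC10 then isoproterenol at EC100; 0% = low agonist plus stimulus and 100% = saturating agonist plus stimulus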
# The depositor's hits bear a star; nt = no result shown. Rows were chosen to be rich in hits. Some 4.9% of all compounds tested hit in one or more screens of this group.
SMILES,NPY Y1 blocker,NPY-Y2 antag,WT yeast gro inh,RAM inhibit,NPY2 pot ag,NPY-Y1 PAM-ag
O=C(N1CCN(c2ccccn2)CC1)N1c2ccccc2Sc2ccccc21,1,-1,72*,0,-8,0
CCOC(=O)Oc1ccc2oc(C)c(C(=O)OCCOC)c2c1,-1,2,9,2,12,-31
Cc1cc(Cl)ccc1OCC(=O)N1CCCN(C(=O)COc2ccc(Cl)cc2C)CC1,2,-1,73*,2,9,29
CC1Oc2ccccc2C=C1/C=N/NC(=O)c1ccccc1 (configuration not stated),2,3,8,0,-8,-7
COC(=O)C1C(c2ccccc2)C(C(=O)OCc2ccco2)C1c1ccccc1 (configuration not stated),37*,37*,76*,8.5*,-16,-70
Cc1cccc(OCC(=O)Nc2ccc3nc(C)sc3c2)c1,3,nt,59*,3,-10,-36
CCN(c1ccccc1)S(=O)(=O)c1ccc(OCc2c(C)noc2C)cc1,-1,3,3,10*,-11,-9
Cc1cc(Oc2ccc(Br)cc2)nc(SCC(=O)c2ccccc2)n1,52*,39*,21,5,-56,-72
O=C(c1c[nH]c2ccc(S(=O)(=O)N3CCOCC3)cc2c1=O)N1CCCC1,4,0,9,2,17,12
CCOc1ccccc1-c1nc(-c2ccc(NC(=O)Cc3ccccc3OC)cc2)no1,4,1,-5,7,-19,-26
Cc1c2ccccc2nc2c(F)c(NC(C)C)c(F)c(F)c12,4,1,16,1,-3,-19
O=c1nc(Nc2ccc(OCc3ccccc3)cc2)sc2ncccc12,5,nt,-11,9.3*,4,3
O=C(COc1ccc(S(=O)(=O)NC2CCCCC2)cc1Cl)NCC1CCCO1 (configuration not stated),-6,0,-1,-1,13,5
COC(=O)[C@@H]1CC[C@H](C)[C@@H](c2ccc(C)cc2)N1C(=O)c1ccc(/C=N/O[C@@H](C)CN2CCCCc3nc(C)c(C)cc32)cc1,12,4,75*,0,-4,-20
COC(=O)c1ccc(NC(=S)NC2CCCCC2C)cc1 (configuration not stated),1,1,34,1,-2,15
Cc1cc(S(=O)(=O)N2CCN(c3ccccc3C)CC2)ccc1F,8,13,61*,6,-12,-22
COc1nc(-c2ccccc2)ccc1-c1noc(-c2ccco2)n1,10,3,12,8,-7,-21
Cc1ccc2nc(SCC(=O)Nc3ccccc3N3CCOCC3)c(C#N)cc2c1,6,0,-8,2,3,-5
CCOc1ncccc1C(=O)Nc1ccccc1F,nt,nt,nt,nt,-40,-28
S=C(Nc1ccc(Cl)cc1)N1CCCCC1,-4,12,-3,-1,-1,-2
O=[N+]([O-])c1cccc(N/N=C/c2cccc(O)c2O)c1,-2,nt,62*,3,17,7
CNC(=O)CSc1nc(N)c2c3c(sc2n1)CCC3,-7,-1,17,1,-12,-3
CCOC(=O)c1c(-c2ccccc2)csc1NC(=O)c1ccc(N2C(=O)CCC2=O)cc1,-1,6,-7,4,-4,-1
COC(=O)C1=C(C)NC(C)=C(C(=O)OC)C1C(=O)OCCN1C(=O)c2ccccc2C1=O,3,3,6,1,-6,-5
COC(=O)[C@H]1C[C@@H]1[C@H](NC(=O)c1cnccn1)c1ccccc1,2,1,-13,1,84*,23
O=C(O)c1ccc(NC(=O)c2cn(-c3ccccc3)nc2-c2ccccc2)cc1,-6,nt,11,8,-1,10
CCOc1c(OC)cccc1C1CC(=O)Nc2cc(OC)c(OC)cc21 (configuration not stated),7,3,4,1,-16,-28
CCCSC1=N/C(=C\c2ccc3c(c2)OCO3)C(=O)S1,14,3,-2,10*,2,2
COc1ccccc1C(=O)Nc1ccc(C2=NNC(=O)CC2C)cc1 (configuration not stated),96*,72*,-2,3,-17,-77
COc1cccc(-c2nc(-c3ccccn3)no2)c1,10,-1,79*,-1,11,8
